Measured values taken from ChEMBL document CHEMBL1154693, “Discovery of trans-4-[1-[[2,5-Dichloro-4-(1-methyl-3-indolylcarboxamido)phenyl]acetyl]-(4S)-methoxy-(2S)-pyrrolidinylmethoxy]cyclohexanecarboxylic acid: an orally active, selective very late antigen-4 antagonist” (J Med Chem, 2009).

Tests used:
[1] = Oral bioavailability in rat; settings: in vivo
[2] = Protein binding in plasma
[3] = target: T1, Integrin alpha-4/beta-1 (Homo sapiens, UniProt P05556+P13612); experiment: Inhibition of europium labeled human VCAM1/Fc chimera binding to human VLA-4 alpha-4-beta-1 expressed in Chinese hamster 4B4 cells by fluorimetric assay; type: cell-based
T1 sequence (P05556 whole entry): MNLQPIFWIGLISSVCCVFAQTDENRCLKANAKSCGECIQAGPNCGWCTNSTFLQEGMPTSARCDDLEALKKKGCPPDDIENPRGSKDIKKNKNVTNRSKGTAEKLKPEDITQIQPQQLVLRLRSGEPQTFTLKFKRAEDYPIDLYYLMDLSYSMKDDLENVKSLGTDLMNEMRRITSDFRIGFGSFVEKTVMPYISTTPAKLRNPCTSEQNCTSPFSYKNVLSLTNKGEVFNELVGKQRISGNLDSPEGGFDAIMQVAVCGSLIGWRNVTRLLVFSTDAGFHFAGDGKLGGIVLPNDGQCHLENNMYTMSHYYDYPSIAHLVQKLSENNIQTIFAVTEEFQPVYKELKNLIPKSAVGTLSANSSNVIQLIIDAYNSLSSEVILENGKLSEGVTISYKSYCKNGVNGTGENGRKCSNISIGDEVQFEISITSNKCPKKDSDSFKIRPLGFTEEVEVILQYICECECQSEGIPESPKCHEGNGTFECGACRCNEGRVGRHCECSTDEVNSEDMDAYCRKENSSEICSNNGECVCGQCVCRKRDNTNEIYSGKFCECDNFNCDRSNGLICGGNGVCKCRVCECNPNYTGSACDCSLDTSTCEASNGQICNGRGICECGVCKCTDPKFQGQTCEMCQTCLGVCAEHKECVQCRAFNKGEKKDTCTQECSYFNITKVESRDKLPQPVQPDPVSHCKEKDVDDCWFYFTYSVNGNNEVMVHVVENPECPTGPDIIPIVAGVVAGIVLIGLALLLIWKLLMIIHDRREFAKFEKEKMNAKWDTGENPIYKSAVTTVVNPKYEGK
T1 sequence (P13612 whole entry): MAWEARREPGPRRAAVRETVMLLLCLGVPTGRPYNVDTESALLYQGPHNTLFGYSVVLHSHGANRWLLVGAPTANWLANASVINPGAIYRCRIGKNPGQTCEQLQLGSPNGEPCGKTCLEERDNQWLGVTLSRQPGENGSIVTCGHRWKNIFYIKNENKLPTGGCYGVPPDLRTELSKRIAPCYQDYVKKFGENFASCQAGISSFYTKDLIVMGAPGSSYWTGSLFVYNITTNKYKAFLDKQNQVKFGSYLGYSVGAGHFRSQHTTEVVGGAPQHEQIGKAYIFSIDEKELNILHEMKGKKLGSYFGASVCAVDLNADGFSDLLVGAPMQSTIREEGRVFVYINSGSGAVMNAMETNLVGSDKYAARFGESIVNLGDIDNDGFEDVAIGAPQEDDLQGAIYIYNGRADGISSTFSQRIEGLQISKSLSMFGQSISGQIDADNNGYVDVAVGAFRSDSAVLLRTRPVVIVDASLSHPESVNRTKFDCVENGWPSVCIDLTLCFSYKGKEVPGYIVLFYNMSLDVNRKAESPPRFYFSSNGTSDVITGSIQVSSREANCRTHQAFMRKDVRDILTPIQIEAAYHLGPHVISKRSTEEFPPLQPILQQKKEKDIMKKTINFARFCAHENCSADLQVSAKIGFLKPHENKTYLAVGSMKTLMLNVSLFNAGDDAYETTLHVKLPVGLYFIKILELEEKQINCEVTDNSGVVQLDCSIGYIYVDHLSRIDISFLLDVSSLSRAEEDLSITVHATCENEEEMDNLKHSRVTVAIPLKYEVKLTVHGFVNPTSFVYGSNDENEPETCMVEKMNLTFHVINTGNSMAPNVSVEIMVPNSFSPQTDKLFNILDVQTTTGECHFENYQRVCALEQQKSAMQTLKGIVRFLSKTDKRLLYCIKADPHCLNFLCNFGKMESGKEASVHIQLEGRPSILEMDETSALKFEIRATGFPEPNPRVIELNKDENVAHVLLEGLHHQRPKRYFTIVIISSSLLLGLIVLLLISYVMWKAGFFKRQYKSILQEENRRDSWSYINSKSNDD

[4] = Volume of distribution at steady state in Sprague-Dawley rat at 10 mg/kg, iv; type: ADME, organism-based; parameters: dose 10 mg/kg, route intravenous; settings: in vivo, read-out: Vdss
[5] = target: T1, Integrin alpha-4/beta-1; experiment: Inhibition of europium labeled human VCAM1/Fc chimera binding to human VLA-4 alpha-4-beta-1 expressed in Chinese hamster 4B4 cells in presence of 3% HSA by fluorimetric assay; type: cell-based
How it was run: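 CHO-K1 4B4 cells transfected with human α4 and β1, plated at 3 × 10⁵ cells/mL and cultured 2 days, washed with HEPES pH 7.5 buffer containing Ca, Mg, Mn. Compound plus Eu-labeled human VCAM-1/Fc (final 1 nM), with or without human serum albumin, 60 min at room temperature; washed, Eu time-resolved fluorescence read; duplicates.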

[6] = Half life in Sprague-Dawley rat at 10 mg/kg, iv; type: ADME, organism-based; parameters: dose 10 mg/kg, route intravenous; settings: in vivo
[7] = target: T2, Integrin alpha-4/beta-7 (Homo sapiens) (UniProt P13612+P26010); settings: at 4 µg/mL
[8] = Clearance in Sprague-Dawley rat at 10 mg/kg, iv; type: ADME, organism-based; parameters: dose 10 mg/kg, route intravenous; settings: in vivo
[9] = in vivo; settings: rat, plasma
[10] = Drug level in BALB/c mouse serum at 10 mg/kg, po after 15 mins; type: ADME, organism-based; parameters: dose 10 mg/kg, route oral; settings: read-out: Drug uptake
How it was run: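 Serum (final 0.01-10%) assayed in the VLA-4/VCAM-1 binding assay, and concentration estimated from a calibration curve of compound spiked into untreated mouse serum.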

[11] = Volume of distribution at steady state in cynomolgus monkey at 0.5 mg/kg, iv; type: ADME, organism-based, Macaca fascicularis; parameters: dose 0.5 mg/kg, route intravenous; settings: in vivo, read-out: Vdss
How it was run: (§1)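 Female cynomolgus monkeys (3.5-4 kg), fasted 18 h, three per group. Dose 0.5 mg/kg, oral as suspension in 0.5% MC or iv in saline with 3 equiv NaOH. Blood sampled from 0.08 (iv) or 0.25 (po) up to 24 h, food after 4 h; plasma LC/MS/MS, noncompartmental analysis.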

[12] = Half life in cynomolgus monkey at 0.5 mg/kg, po; type: ADME, organism-based, Macaca fascicularis; parameters: dose 0.5 mg/kg, route oral; settings: in vivo; how it was run: as §1
[13] = AUC in Beagle dog at 0.5 mg/kg, iv; type: ADME, organism-based, Canis lupus familiaris; parameters: dose 0.5 mg/kg, route intravenous; settings: plasma
How it was run: (§2)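 Male beagle dogs (10-12 kg), fasted 18 h, three per group; cassette dosing 0.5 mg/kg in 0.5% MC with 3 equiv NaOH (po) or saline with 3 equiv NaOH (iv). Blood taken 0.08 (iv) or 0.25 (po) to 24 h, fed after 4 h; plasma assayed by LC/MS/MS, noncompartmental analysis.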

[14] = Oral bioavailability in cynomolgus monkey at 0.5 mg/kg, po; type: ADME, organism-based, Macaca fascicularis; settings: in vivo; how it was run: as §1
[15] = Cmax in cynomolgus monkey at 0.5 mg/kg, po; type: ADME, organism-based, Macaca fascicularis; parameters: dose 0.5 mg/kg, route oral; settings: in vivo; how it was run: as §1
[16] = test system: Cavia porcellus; experiment: Inhibition of acetylcholine chloride-induced bronchial hyperesponsiveness in ovalbumin challenged guinea pig asthma model administered orally 1 hr before and 2.5 hrs after antigen challenge; type: functional
How it was run: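 Hartley guinea pigs (n = 8/group) sensitized with 1% OVA aerosol 10 min/day for 8 days, challenged a week later with 2% OVA aerosol 5 min; metyrapone iv and pyrilamine ip pretreatment. Oral doses 0.8, 2, 5 or 12.5 mg/kg at 1 h before and 2.5 h after challenge. At 22-27.5 h, stepwise ACh aerosol (0.0625-2 mg/mL); PC100ACh from sRaw.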

[17] = Cmax in Beagle dog at 0.5 mg/kg, po; type: ADME, organism-based, Canis lupus familiaris; parameters: dose 0.5 mg/kg, route oral; settings: in vivo; how it was run: as §2
[18] = AUC in cynomolgus monkey at 0.5 mg/kg, iv; type: ADME, organism-based, Macaca fascicularis; parameters: dose 0.5 mg/kg, route intravenous; settings: plasma; how it was run: as §1
[19] = test system: Mus musculus; experiment: Antiinflammatory activity in Ascaris suum antigen-induced BALB/c AnNCrj mouse asthma model assessed as inhibition of eosinophil infiltration in BAL fluid orally administered twice daily 15 mins before and 8, 24 and 32 hrs after antigen challenge measured 48 hrs after antigen challenge; type: functional, organism-based
How it was run: (§3)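 Female BALB/c AnNCrj mice given cyclophosphamide 150 mg/kg po (day 0), sensitized ip with Ascaris suum extract plus alum on days 2 and 14, challenged intratracheally day 22. Compound in 0.5% MC/0.03% Tween 80 po 15 min before and 8, 24, 32 h after challenge; BAL at 48 h, eosinophils from total count times Wright-stained differential.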

[20] = Oral bioavailability in Beagle dog at 0.5 mg/kg, po; type: ADME, organism-based, Canis lupus familiaris; settings: in vivo; how it was run: as §2
[21] = AUC in cynomolgus monkey at 0.5 mg/kg, po; type: ADME, organism-based, Macaca fascicularis; parameters: dose 0.5 mg/kg, route oral; settings: plasma; how it was run: as §1
[22] = Volume of distribution at steady state in Beagle dog at 0.5 mg/kg, iv; type: ADME, organism-based, Canis lupus familiaris; parameters: dose 0.5 mg/kg, route intravenous; settings: in vivo, read-out: Vdss; how it was run: as §2
[23] = Half life in Beagle dog at 0.5 mg/kg, po; type: ADME, organism-based, Canis lupus familiaris; parameters: dose 0.5 mg/kg, route oral; settings: in vivo; how it was run: as §2
[24] = target: T2, Integrin alpha-4/beta-7 (Homo sapiens); experiment: Inhibition of MAdCAM1 binding to integrin alpha4beta7 receptor in human RPMI8866 cells at 16 uM by cell/protein binding assay; type: cell-based
How it was run: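 RPMI8866 human B cells (α4β7+, β1−) at 1.2 × 10⁶/well in HEPES buffer containing BSA, DTPA, Ca, Mg and Mn, mixed with compound (final 10 μg/mL to 1 ng/mL) and Eu-MAdCAM-1 (final 1 nM) for 1 h at room temperature. Free ligand removed by centrifugation and washing; time-resolved fluorescence measured.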

[25] = Half life in Sprague-Dawley rat at 1 mg/kg, iv; type: ADME, organism-based; parameters: dose 1 mg/kg, route intravenous; settings: in vivo
How it was run: (§4)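 Male Sprague-Dawley rats (7 weeks), fasted 18 h, four per group. 1 mg/kg oral in 0.5% MC or iv in saline, each with 3 equiv NaOH. Plasma drawn at 0.08 (iv) or 0.25 (po), 0.5, 1, 2 and 6 h; LC/MS/MS quantitation, noncompartmental parameters.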

[26] = Oral bioavailability in Sprague-Dawley rat at 1 mg/kg, po; type: ADME, organism-based; settings: in vivo; how it was run: as §4
[27] = test system: Mus musculus; experiment: Antiinflammatory activity in Ascaris suum antigen-induced BALB/c AnNCrj mouse asthma model assessed as inhibition of eosinophil infiltration in BAL fluid at 5 mg.kg, po bid administered 15 mins before and 8, 24 and 32 hrs after antigen challenge measured 48 hrs after antigen challenge; type: functional; how it was run: as §3
[28] = Half life in Beagle dog at 0.5 mg/kg, iv; type: ADME, organism-based, Canis lupus familiaris; parameters: dose 0.5 mg/kg, route intravenous; settings: in vivo; how it was run: as §2
[29] = target: Intercellular adhesion molecule (ICAM-1), Integrin alpha-L/beta-2 (Homo sapiens) (UniProt P20701+P05362+P05107); experiment: Inhibition of europium labeled human ICAM1 binding to human integrin alphaLbeta2 receptor at 162 uM by protein/protein binding assay; type: protein-complex assay
How it was run: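 Membrane-bound human LFA-1 immobilized at 1 μg/mL overnight at 4 °C, then blocked with BSA. Compound added with 2 nM Eu-labeled human ICAM-1 D1D5-IgG in 5% DMSO and bound for 2 h at room temperature; plates washed and Eu fluorescence read by time-resolved fluorometry.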

[30] = Clearance in Sprague-Dawley rat at 1 mg/kg, iv; type: ADME, organism-based; parameters: dose 1 mg/kg, route intravenous; settings: in vivo; how it was run: as §4
[31] = Cmax in Sprague-Dawley rat at 1 mg/kg, po; type: ADME, organism-based; parameters: dose 1 mg/kg, route oral; settings: in vivo; how it was run: as §4
[32] = Clearance in Beagle dog at 0.5 mg/kg, iv; type: ADME, organism-based, Canis lupus familiaris; parameters: dose 0.5 mg/kg, route intravenous; settings: in vivo; how it was run: as §2
[33] = Half life in cynomolgus monkey at 0.5 mg/kg, iv; type: ADME, organism-based, Macaca fascicularis; parameters: dose 0.5 mg/kg, route intravenous; settings: in vivo; how it was run: as §1
[34] = AUC in Beagle dog at 0.5 mg/kg, po; type: ADME, organism-based, Canis lupus familiaris; parameters: dose 0.5 mg/kg, route oral; settings: plasma; how it was run: as §2
[35] = target: Integrin alpha-IIb/beta-3 (Homo sapiens) (UniProt P05106+P08514); experiment: Inhibition of integrin alpha2bbeta3 receptor dependent platelet aggregation at 16 uM
How it was run: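 Platelet-rich plasma prepared from citrated blood of two volunteers. Compound in DMSO preincubated with PRP for 2 min at 37 °C, then aggregation induced with collagen; aggregation rate followed for 10 min.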

[36] = Half life in Sprague-Dawley rat at 1 mg/kg, po; type: ADME, organism-based; parameters: dose 1 mg/kg, route oral; settings: in vivo; how it was run: as §4
[37] = Volume of distribution at steady state in Sprague-Dawley rat at 1 mg/kg, iv; type: ADME, organism-based; parameters: dose 1 mg/kg, route intravenous; settings: in vivo, read-out: Vdss; how it was run: as §4
[38] = Clearance in cynomolgus monkey at 0.5 mg/kg, iv; type: ADME, organism-based, Macaca fascicularis; parameters: dose 0.5 mg/kg, route intravenous; settings: in vivo; how it was run: as §1
[39] = AUC in Sprague-Dawley rat at 1 mg/kg, iv; type: ADME, organism-based; parameters: dose 1 mg/kg, route intravenous; settings: plasma; how it was run: as §4
[40] = AUC in Sprague-Dawley rat at 1 mg/kg, po; type: ADME, organism-based; parameters: dose 1 mg/kg, route oral; settings: plasma; how it was run: as §4
[41] = test system: Mus musculus; experiment: Toxicity in BALB/c AnNCrj mouse assessed as induction of hepatic injury at 50 mg/kg, iv for 2 days; type: organism-based; parameters: dose 50 mg/kg, route intravenous; settings: in vivo, 48 h
How it was run: (§5)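 Mice dosed iv at 50 mg/kg or orally at 25 or 200 (mg/kg)/day for 2 days, then assessed for liver injury.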

[42] = test system: Mus musculus; experiment: Antiinflammatory activity in Ascaris suum antigen-induced BALB/c AnNCrj mouse asthma model assessed as reduction of acetylcholine chloride-induced bronchial hyperesponsiveness at 12.5 mg/kg, bid administered 15 mins before and 8, 24 and 32 hrs after antigen challenge measured 48 hrs after antigen challenge; type: functional; parameters: scale not given: the % may be the effect or the level left
How it was run: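 Sensitized/challenged BALB/c AnNCrj mice (Ascaris suum, as in the eosinophil model) dosed po in 0.5% MC/0.03% Tween 80 at 15 min before and 8, 24, 32 h after challenge. At 48 h, pentobarbital-anesthetized, tracheotomized, ventilated mice given ACh injection; lung resistance increase measured.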

[43] = test system: Mus musculus; experiment: Toxicity in BALB/c AnNCrj mouse assessed as induction of hepatic injury at 200 mg/kg, po for 2 days; type: organism-based; parameters: dose 200 mg/kg, route oral; settings: in vivo, 48 h; how it was run: as §5

Cc1ccccc1Nc1nc2ccc(CC(=O)N3C[C@@H](F)C[C@H]3CO[C@H]3CC[C@H](C(=O)O)CC3)cc2o1
bioavailability [1]: 24% | fraction unbound [2]: 0.03 | IC50 [3]: 2.8 nM | Vd [4]: 0.317 L/kg | IC50 [5]: 45 nM | half-life [6]: 0.8 h | inhibition [7]: 46% | clearance [8]: 12.2 mL/min/kg | clearance [9]: 12.2 mL/min/kg | concentration at 0.25 h [10]: 373 ng/mL

CO[C@H]1C[C@@H](CO[C@H]2CC[C@H](C(=O)O)CC2)N(C(=O)Cc2cc(Cl)c(NC(=O)c3cn(C)c4ccccc34)cc2Cl)C1
Vd [11]: 0.223 L/kg | half-life [12]: 5.5 h | AUC [13]: 6710 ng·h/mL | bioavailability [14]: 68% | IC50 [3]: 5.4 nM | Cmax [15]: 431 ng/mL | Activity [16]: Dose-dependent effect | ED50 ([16]; po, read-out: ID50 (the source's name)): 3 mg/kg | Cmax [17]: 1590 ng/mL | AUC [18]: 5140 ng·h/mL | Activity [19]: Dose-dependent effect | bioavailability [20]: 91% | AUC [21]: 3480 ng·h/mL | Vd [22]: 0.164 L/kg | half-life [23]: 2 h | inhibition [24]: 41% | half-life [25]: 1 h | bioavailability [26]: > 100% | inhibition (INH) [27]: 53% | IC50 [5]: 93 nM | half-life [28]: 2.1 h | inhibition [29]: 9% | clearance [30]: 19.3 mL/min/kg | Cmax [31]: 385 ng/mL | clearance [32]: 1.7 mL/min/kg | half-life [33]: 6.3 h | AUC [34]: 6090 ng·h/mL | inhibition [35]: 10% | half-life [36]: 1.5 h | Vd [37]: 1.22 L/kg | clearance [38]: 1.8 mL/min/kg | AUC [39]: 865 ng·h/mL | AUC [40]: 975 ng·h/mL | Activity [41]: Non-toxic | Activity [42]: 83% | concentration at 0.25 h [10]: 6150 ng/mL | Activity [43]: Non-toxic
